In ChEMBL document CHEMBL1143367, “Therapeutic index of gramicidin S is strongly modulated by D-phenylalanine analogues at the beta-turn” (J Med Chem, 2009):
*1 amine or outer side, *2 acyl side, *3 side chain or, on linkers, in order; H or OH if unused. Where a SMILES comes first, the peptide text is derived from it. [ ]: non-standard residue; d: D form. X1 = O=C([C@H](N[*:1])C1c2ccccc2-c2ccccc21)[*:2]; d1Nal = N[C@H](Cc1cccc2ccccc12)C(=O)O; d2Nal = N[C@H](Cc1ccc2ccccc2c1)C(=O)O; dTic = O=C(O)[C@H]1Cc2ccccc2CN1; Orn = NCCC[C@H](N)C(=O)O

Legend:
Settings in all cases: defibrinated sheep red blood cells, read-out: TI
[1] = Therapeutic index, ratio of HC50 for defibrinated sheep RBC to MIC50 for colistin-resistant Acinetobacter baumannii 19606R
Procedure, shortened: (§1)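 TI is HC50/MIC50. For HC50, defibrinated sheep erythrocytes were washed in Hank's medium with 20 mM glucose (pH 7.2), held at 2 × 10^7 cells/mL, and incubated 4 h at 37 °C with peptide in triplicate. After centrifugation, hemoglobin release was read at 550 nm.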

[2] = Therapeutic index, ratio of HC50 for defibrinated sheep RBC to MIC50 for Listeria monocytogenes CECT 4032; procedure, shortened: as §1
[3] = Therapeutic index, ratio of HC50 for defibrinated sheep RBC to MIC50 for Staphylococcus aureus CECT 240; procedure, shortened: as §1

| Compound | selectivity ratio [1] | selectivity ratio [2] | selectivity ratio [3] |
| --- | --- | --- | --- |
| CC(C)C[C@@H]1NC(=O)[C@H](CCCN)NC(=O)[C@H](C(C)C)NC(=O)[C@@H]2CCCN2C(=O)[C@@H](C2c3ccccc3-c3ccccc32)NC(=O)[C@H](CC(C)C)NC(=O)[C@H](CCCN)NC(=O)[C@H](C(C)C)NC(=O)[C@@H]2CCCN2C(=O)[C@@H](C2c3ccccc3-c3ccccc32)NC1=O (cyclo(L[X1]PV[Orn]L[X1]PV[Orn])) | > 0.1 | – | – |
| CC(C)C[C@@H]1NC(=O)[C@H](CCCN)NC(=O)[C@H](C(C)C)NC(=O)[C@@H]2CCCN2C(=O)[C@@H](Cc2cccc3ccccc23)NC(=O)[C@H](CC(C)C)NC(=O)[C@H](CCCN)NC(=O)[C@H](C(C)C)NC(=O)[C@@H]2CCCN2C(=O)[C@@H](Cc2cccc3ccccc23)NC1=O (cyclo(L[d1Nal]PV[Orn]L[d1Nal]PV[Orn])) | > 0.1 | – | – |
| CC(C)C[C@@H]1NC(=O)[C@H](CCCN)NC(=O)[C@H](C(C)C)NC(=O)[C@@H]2CCCN2C(=O)[C@@H](Cc2ccc3ccccc3c2)NC(=O)[C@H](CC(C)C)NC(=O)[C@H](CCCN)NC(=O)[C@H](C(C)C)NC(=O)[C@@H]2CCCN2C(=O)[C@@H](Cc2ccc3ccccc3c2)NC1=O (cyclo(L[d2Nal]PV[Orn]L[d2Nal]PV[Orn])) | > 0.2 | – | – |
| CC(C)C[C@@H]1NC(=O)[C@H](CCCN)NC(=O)[C@H](C(C)C)NC(=O)[C@@H]2CCCN2C(=O)[C@H]2Cc3ccccc3CN2C(=O)[C@H](CC(C)C)NC(=O)[C@H](CCCN)NC(=O)[C@H](C(C)C)NC(=O)[C@@H]2CCCN2C(=O)[C@H]2Cc3ccccc3CN2C1=O (cyclo(L[dTic]PV[Orn]L[dTic]PV[Orn])) | – | > 6 | > 10.2 |
